The results in this text go back to ChEMBL document CHEMBL1144684, “Evaluation of a series of naphthamides as potent, orally active vascular endothelial growth factor receptor-2 tyrosine kinase inhibitors” (J Med Chem, 2008).

The subject of one series is Liver microsomes. The experiment in a line: Metabolic stability assessed as covalent binding in absence of NADPH in rat liver microsomes at 10 uM after 1 hr. The series is classed as ADME, Microsome. In outline:
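14C-labelled compound at 10 µM with human or rat liver microsomes (1 mg/mL) in 0.1 M potassium phosphate pH 7.4, with or without 1 mM NADPH and 1 mM glutathione, 60 min; quenched with ice-cold acetonitrile. Pellet washed with 80% methanol and ethanol/ether, solubilized, protein by BCA, radioactivity by scintillation counting.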
(In general: Microsomes from liver hold many membrane-bound enzymes, among them those of drug oxidation.)

Series [1] can be described thus: AUC (0 to 24 hrs) in mouse at 10 mg/kg, po. Type of series: ADME, organism-based. The arrangement: time < 24 hr, dose 10 mg/kg, route oral. Particulars: plasma. In short, it runs like this:
(§1)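 Compound given iv and po as single doses; vehicles: mouse iv PEG 400, po OraPlus; dog iv DMSO, po 1% Tween-80/2% HPMC/97% water; cynomolgus iv propylene glycol, po suspension.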

Series [2] has as its target Platelet-derived growth factor receptor alpha (Homo sapiens) (UniProt P16234). The experiment in a line: Inhibition of PDGFRalpha.
Series [3] has as its target Vascular endothelial growth factor receptor 2 (Homo sapiens, UniProt P35968).
Another series has as its target Aurora kinase B (Homo sapiens, UniProt Q96GD4). The experiment in a line: Inhibition of Aurora B.
Series [4] concerns the target Vascular endothelial growth factor receptor 1 (Homo sapiens, UniProt P17948). The experiment in a line: Inhibition of human VEGFR1.
The nature of series [5]: Mean residence time in cynomolgus monkey at 0.5 mg/kg, iv. The settings on record: in vivo. On the set-up: dose 0.5 mg/kg, route intravenous. Type of series: ADME, organism-based, Macaca fascicularis. In short, it runs like this:
as §1

Series [6] is described as follows: Cmax in cynomolgus monkey at 2 mg/kg, po. On the set-up: dose 2 mg/kg, route oral. The settings on record: in vivo. The series is classed as ADME, organism-based, Macaca fascicularis. In outline: as §1
Series [7] in a line: Half life in Sprague-Dawley rat at 0.5 mg/kg, iv. The series is classed as ADME, organism-based. On the set-up: dose 0.5 mg/kg, route intravenous. The settings on record: in vivo. In outline:
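Male Sprague–Dawley rats dosed iv via femoral vein as DMSO solution (1 or 0.5 mg/kg) or po by gavage as OraPlus suspension (pH 2.0–2.2 with methanesulfonic acid; 10 or 2 mg/kg). Serial jugular blood over 12–24 h; plasma acetonitrile precipitation, LC-MS/MS (MRM) with internal standard; noncompartmental parameters.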

The source made the active and inactive calls.

Vascular endothelial growth factor receptor 1, sequence (P17948 whole entry): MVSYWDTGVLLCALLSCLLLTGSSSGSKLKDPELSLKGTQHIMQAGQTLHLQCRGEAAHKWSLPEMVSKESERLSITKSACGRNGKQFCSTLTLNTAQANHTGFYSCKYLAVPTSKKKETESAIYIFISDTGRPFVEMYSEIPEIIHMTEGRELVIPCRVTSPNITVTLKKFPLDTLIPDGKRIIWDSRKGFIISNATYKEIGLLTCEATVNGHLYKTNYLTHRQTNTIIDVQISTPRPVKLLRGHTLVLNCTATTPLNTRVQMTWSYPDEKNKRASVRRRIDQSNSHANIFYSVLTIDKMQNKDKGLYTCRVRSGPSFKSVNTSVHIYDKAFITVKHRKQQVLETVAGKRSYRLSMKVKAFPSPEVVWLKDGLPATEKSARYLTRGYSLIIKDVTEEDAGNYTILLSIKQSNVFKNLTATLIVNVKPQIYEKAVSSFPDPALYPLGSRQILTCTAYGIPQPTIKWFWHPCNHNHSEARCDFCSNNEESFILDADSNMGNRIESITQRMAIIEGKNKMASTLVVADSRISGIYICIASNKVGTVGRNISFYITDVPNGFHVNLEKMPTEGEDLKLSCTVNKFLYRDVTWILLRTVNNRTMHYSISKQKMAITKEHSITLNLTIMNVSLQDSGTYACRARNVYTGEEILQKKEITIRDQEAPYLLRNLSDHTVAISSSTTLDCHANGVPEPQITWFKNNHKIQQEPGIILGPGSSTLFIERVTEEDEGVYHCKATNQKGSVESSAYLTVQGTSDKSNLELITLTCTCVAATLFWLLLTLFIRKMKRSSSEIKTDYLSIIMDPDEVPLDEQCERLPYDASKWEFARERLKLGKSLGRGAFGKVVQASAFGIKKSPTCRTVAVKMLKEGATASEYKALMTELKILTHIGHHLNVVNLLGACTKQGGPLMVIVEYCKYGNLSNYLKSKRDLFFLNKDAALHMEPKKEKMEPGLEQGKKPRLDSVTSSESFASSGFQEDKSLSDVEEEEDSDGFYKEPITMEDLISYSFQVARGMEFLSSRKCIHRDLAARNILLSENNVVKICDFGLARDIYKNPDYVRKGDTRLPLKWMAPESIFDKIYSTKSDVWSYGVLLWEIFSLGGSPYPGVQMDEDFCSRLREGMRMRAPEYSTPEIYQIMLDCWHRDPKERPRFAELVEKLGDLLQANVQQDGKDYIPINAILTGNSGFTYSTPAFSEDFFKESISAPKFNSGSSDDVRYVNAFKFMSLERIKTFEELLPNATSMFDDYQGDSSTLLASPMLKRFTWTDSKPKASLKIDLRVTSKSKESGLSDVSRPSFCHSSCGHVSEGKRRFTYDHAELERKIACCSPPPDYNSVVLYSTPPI
Vascular endothelial growth factor receptor 2, sequence (P35968 whole entry): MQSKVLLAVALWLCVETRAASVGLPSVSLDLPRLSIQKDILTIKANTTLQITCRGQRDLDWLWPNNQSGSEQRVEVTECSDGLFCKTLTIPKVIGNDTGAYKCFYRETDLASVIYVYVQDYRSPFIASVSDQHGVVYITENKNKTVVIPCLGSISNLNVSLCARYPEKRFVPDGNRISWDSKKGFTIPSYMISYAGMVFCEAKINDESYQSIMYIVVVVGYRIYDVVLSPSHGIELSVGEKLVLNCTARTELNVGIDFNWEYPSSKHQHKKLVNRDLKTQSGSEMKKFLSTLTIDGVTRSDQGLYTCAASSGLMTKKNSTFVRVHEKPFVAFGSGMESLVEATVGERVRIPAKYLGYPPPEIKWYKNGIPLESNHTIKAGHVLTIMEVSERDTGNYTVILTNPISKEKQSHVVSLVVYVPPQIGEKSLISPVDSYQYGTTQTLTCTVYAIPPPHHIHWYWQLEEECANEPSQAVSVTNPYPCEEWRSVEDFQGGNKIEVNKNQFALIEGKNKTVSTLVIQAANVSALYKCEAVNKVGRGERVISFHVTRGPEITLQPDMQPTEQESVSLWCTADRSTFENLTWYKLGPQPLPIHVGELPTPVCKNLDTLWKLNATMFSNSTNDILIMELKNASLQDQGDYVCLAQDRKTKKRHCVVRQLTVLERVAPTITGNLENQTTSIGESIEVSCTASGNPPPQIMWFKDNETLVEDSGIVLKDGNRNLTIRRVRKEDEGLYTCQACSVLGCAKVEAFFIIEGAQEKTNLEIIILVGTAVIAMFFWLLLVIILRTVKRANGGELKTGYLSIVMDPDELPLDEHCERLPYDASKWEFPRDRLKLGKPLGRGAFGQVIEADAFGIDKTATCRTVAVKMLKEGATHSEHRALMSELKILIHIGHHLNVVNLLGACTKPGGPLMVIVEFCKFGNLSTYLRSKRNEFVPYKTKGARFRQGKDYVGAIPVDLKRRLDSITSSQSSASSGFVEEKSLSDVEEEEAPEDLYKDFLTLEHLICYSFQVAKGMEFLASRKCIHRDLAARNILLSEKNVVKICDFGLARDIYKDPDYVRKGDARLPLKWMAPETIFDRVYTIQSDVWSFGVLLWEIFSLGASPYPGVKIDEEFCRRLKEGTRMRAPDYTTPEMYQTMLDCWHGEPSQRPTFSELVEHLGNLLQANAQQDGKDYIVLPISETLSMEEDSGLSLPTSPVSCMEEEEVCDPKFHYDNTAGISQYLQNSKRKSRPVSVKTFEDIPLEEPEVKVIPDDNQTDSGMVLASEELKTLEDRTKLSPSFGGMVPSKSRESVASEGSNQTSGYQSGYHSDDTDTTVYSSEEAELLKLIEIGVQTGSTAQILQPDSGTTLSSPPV
Aurora kinase B, sequence (Q96GD4 whole entry): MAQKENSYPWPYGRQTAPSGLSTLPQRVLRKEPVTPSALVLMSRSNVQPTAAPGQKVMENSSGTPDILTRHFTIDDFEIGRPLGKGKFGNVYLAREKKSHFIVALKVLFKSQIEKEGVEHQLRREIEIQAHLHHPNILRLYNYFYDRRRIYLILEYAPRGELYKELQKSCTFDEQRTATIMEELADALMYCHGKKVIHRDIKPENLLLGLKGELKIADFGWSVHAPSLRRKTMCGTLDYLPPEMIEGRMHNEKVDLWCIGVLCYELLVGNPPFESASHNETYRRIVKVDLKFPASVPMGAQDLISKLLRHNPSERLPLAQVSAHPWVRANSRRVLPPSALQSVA
Platelet-derived growth factor receptor alpha (Homo sapiens), sequence (P16234 whole entry): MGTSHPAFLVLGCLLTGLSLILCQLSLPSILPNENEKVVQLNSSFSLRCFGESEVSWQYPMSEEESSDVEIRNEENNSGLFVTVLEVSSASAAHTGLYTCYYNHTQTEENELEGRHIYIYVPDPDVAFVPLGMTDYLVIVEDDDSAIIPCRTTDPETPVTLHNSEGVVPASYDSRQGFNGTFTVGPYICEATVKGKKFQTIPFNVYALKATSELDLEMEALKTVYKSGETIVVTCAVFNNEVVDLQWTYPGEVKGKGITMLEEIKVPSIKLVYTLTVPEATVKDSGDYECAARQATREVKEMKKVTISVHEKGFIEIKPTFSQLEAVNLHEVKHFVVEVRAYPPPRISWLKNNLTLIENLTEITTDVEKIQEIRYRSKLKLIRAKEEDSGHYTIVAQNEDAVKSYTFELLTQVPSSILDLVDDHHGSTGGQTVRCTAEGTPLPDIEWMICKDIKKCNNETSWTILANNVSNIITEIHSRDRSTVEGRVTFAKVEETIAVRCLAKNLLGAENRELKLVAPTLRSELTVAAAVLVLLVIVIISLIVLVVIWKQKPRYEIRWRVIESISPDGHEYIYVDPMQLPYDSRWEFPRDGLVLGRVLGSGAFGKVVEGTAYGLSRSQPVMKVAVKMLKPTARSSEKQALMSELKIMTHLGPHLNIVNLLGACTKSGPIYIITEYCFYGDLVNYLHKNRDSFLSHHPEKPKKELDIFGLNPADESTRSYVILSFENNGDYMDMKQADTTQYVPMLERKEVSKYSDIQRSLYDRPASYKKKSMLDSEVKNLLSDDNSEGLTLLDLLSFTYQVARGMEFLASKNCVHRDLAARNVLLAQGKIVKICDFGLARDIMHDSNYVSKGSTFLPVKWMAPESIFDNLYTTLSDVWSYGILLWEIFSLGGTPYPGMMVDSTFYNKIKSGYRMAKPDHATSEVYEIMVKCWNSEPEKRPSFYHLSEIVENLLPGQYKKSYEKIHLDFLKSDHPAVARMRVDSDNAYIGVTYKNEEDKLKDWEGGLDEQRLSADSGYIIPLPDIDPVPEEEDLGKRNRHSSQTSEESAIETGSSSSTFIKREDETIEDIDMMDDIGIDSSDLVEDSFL

`COc1cc2nccc(Oc3ccc4c(C(N)=O)cccc4c3)c2cc1OC`: the Stability in the series with Liver microsomes stood at 14 pmol/mg/h. This compound had an AUC(0-t) at 24 h in series [1] of 1.5 µg·h/mL. Besides, the result in series [2] and in series [4] was Active. Besides, the figures for the IC50 (in [3]; against Aurora kinase B) were 0.0009 µM and 0.22 µM, respectively. In addition, the MRT in series [5] came to 8.6 h. The compound further showed a Cmax in series [6] of 1.05 µg/mL. Also, the half-life in [7] was 6 h.

A word on the AUC(0-t): it is the area under the concentration-time curve up to a stated or last time point. By IC50 is commonly meant the point on the concentration scale where inhibition reaches its midpoint. A word on the MRT: it is the average time that molecules of a dose stay in the body. One may read the Cmax as the highest concentration seen after dosing. Broadly, the half-life is the time needed for the level to fall by half in the phase considered.
